How the values were obtained:
HT-29 [1] = assay: Cytotoxicity against human HT29 cells after 72 hrs by MTT assay; format: functional, cell-based; conditions: HT-29, 72 h
Summary of the method: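 HT29 grown in DMEM with 10% FBS and 2 mM L-glutamine at 37 °C, 5% CO2. Seeded at 3000 cells/well and treated 24 h later; vehicle 0.1% DMSO in PBS. MTT 0.5 mg/mL for 3 h, DMSO solubilization, OD 550 nm, triplicates, corrected for MTT blank and normalized to untreated. IC50 by Chou–Talalay median-effect plot.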

HT-29 [2] = assay: Cytotoxicity against human HT29 cells after 72 hrs by MTT assay in presence of 2 uM dicoumarol; format: functional, cell-based; conditions: HT-29, 72 h

Compound	IC50 (HT-29 [1]) [µM]	IC50 (HT-29 [2]) [µM]
CC1=C(C)C(=O)c2c(nc(CC(C)(C)[N+](=O)[O-])n2C)C1=O	> 100	
CO[C@@]12[C@H](COC(N)=O)C3=C(C(=O)C(C)=C(N)C3=O)N1C[C@@H]1N[C@@H]12 [MITOMYCIN]	0.9	2.1
